# KCNQ1 block – blocks the human KCNQ1 potassium channel; P51787; CHO-K1 KCNQ1, FluxOR thallium flux fluorescence; hits give high values; B-score at 10 µM; actives 1.3% (n = 310,000); AID 2642;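 active = compounds whose thallium flux B-score, printed positive for inhibition, exceeds three library SD while starting fluorescence stays within three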;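 also: channel opened by potassium depolarization with thallium stimulus after 20 min compound exposure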
# Kir21 block – blocks the mouse Kir2.1 inward-rectifier potassium channel; actives 0.85% (n = 310,000); P35561; B-score at 10 µM; HEK293-Kir2.1, FluxOR thallium flux fluorescence; hits give low values;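 active = fluorescence ratio B-score at or below minus 3 SD of library scores, with starting-brightness B-score within 2 SD, cut at about -4.2 in these data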;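 also: channel flux triggered by added potassium and thallium sulfate stimulus; B-score of peak minus minimum fluorescence over baseline after thallium stimulus; more negative B-score means stronger Kir2.1 block with less thallium influx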
# Target sequence (P35561 whole entry, looked up): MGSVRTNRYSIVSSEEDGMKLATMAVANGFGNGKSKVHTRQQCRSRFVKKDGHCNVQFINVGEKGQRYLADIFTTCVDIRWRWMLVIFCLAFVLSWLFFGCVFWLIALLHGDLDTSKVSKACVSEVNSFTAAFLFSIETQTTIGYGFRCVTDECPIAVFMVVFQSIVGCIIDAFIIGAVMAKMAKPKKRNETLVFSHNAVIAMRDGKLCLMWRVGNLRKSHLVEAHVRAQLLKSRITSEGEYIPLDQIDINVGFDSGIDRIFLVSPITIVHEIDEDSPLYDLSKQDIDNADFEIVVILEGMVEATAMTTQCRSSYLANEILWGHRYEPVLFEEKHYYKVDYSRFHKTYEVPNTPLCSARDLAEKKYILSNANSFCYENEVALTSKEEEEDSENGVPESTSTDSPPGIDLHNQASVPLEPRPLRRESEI
# hERG protect – shields human hERG channel from block by proarrhythmic agents; activation (rescue from dofetilide block), less the hit threshold, % at 10 µM; Q12809; CHO-hERG, FluxOR thallium flux, dofetilide IC70 present; actives 0.51% (n = 310,000); AID 1511;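 active = activation above the mean of controls blocked by dofetilide plus 5 SD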;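 also: thallium influx through hERG after potassium depolarization seen as dye fluorescence rise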
# KCNK9 block – blocks the human KCNK9 two-pore domain potassium channel; B-score at 10 µM; actives 1.2% (n = 310,000); HEK293 KCNK9, FluxOR thallium flux fluorescence; hits give low values; Q9NPC2; AID 488922;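 active = ratio B-score over 3 SD below the library mean, with starting fluorescence within 5 SD of its mean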;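 also: negative B-score means less thallium flux so channel inhibition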
# KCNK3 block – human KCNK3 channel inhibition, primary screen; O14649; CHO-KCNK3 thallium flux, FluxOR fluorescence; hits give low values; B-score at 10 µM; actives 0.84% (n = 340,000); AID 602410;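 active = B-score under library mean minus 4 SD, starting fluorescence ratio at most library mean plus 5 SD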;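 also: more negative B-score means stronger inhibition of thallium flux through KCNK3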
# KCNQ1 pot – potentiates or activates the human KCNQ1 potassium channel; P51787; CHO-K1 KCNQ1, thallium flux FluxOR fluorescence; hits give high values; B-score at 10 µM; actives 0.35% (n = 310,000);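 active = fluorescence ratio B-score, a plate-corrected score, at least three library SD, with initial intensity B-score within 5 SD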
#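 Assay system: stable KCNQ1 CHO-K1 line; medium: assay buffer, equal DMSO in all wells; timing: 90 min dye loading and 20 min compound exposure, both at room temperature; technique: kinetic FluxOR thallium fluorescence, 10-s 1-Hz baseline, 110-s post-stimulus read; read-out basis: B score of baseline-normalized fluorescence ratio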
# * = called active by the depositor; i = inactive; . = no result given. The list is not random: actives were taken first. Their share in the collection is about 3.7%.
SMILES,KCNQ1 block,Kir21 block,hERG protect,KCNK9 block,KCNK3 block,KCNQ1 pot
O=C1NC(=O)N(c2ccc3c(c2)OCO3)C(=O)/C1=C\c1ccc(N2CCCCC2)o1,9*,-2.02,-14.1,i,i,i
Cc1ccc(C(C)C)c(OCC#CCN2CCCC2)c1,i,-4.21*,-13.6,i,i,i
O=[N+]([O-])c1ccccc1-c1cc(-c2ccccc2)cc(-c2ccccc2)[n+]1Cc1ccccc1Cl,8*,-9.13*,-29.8,-8*,.,i
Cc1c(C(=O)c2ccccc2)c2ccccc2n1C,i,-0.94,-11.5,i,i,i
COc1ccc(CC(C)NCCC(c2ccccc2)c2ccccc2)cc1 (centres undefined),6*,-3.12,-28.0,i,i,i
Clc1ccc(CNCCc2ccc3c(c2)OCO3)cc1,i,-8.77*,-10.4,i,i,i
Fc1ccc(CN2CCN(c3ccc(Cl)cc3)CC2)cc1,i,-0.07,-6.2,i,i,i
N[C@@H](Cc1c[nH]c2ccccc12)c1nnc(SCc2ccccc2)o1,i,-0.93,-7.7,i,i,i
CCOc1c(Cl)cc(CNCCc2c[nH]c3ccccc23)cc1OC,i,-1.67,-21.3,i,i,i
CCOc1cc(CNC(C)C(O)c2ccccc2)cc(Cl)c1OCC (centres undefined),i,-5.58*,-7.6,i,i,i
C[C@H]1[C@@H](c2ccccc2)O[C@@H](c2ccccc2Br)N1C,i,0.29,-8.9,i,i,i
CC12CCC(=O)CC1CCC1C2C(=O)CC2(C)C1CCC2(C)O (centres undefined),.,.,.,.,i,.
COc1cc(O)cc2c1cc([N+](=O)[O-])c1c(C(=O)O)cc3c(c12)OCO3,.,.,.,.,i,.
COC(=O)C1=C(c2ccc(F)cc2OCc2ccccc2)C[C@@H]2CC[C@H]1N2C(=O)N1CCC(O)CC1,.,.,.,.,i,.
O=C(c1ccc(F)cc1)C(Cc1ccccc1)N1CCCCC1 (centres undefined),i,0.51,-6.5,i,i,i
CCCCCn1c(=O)c(C(=O)Nc2cccc(C)c2)c(O)c2ccccc21,i,-0.05,0.2,i,i,i
CC[n+]1c(/C=C/C=C/c2ccc(N(C)C)cc2)sc2ccccc21,i,-4.02,-28.7,-6.65*,-10.8*,i
CCCCOCCCn1c(N)c(C(=O)OC(C)COC)c2nc3ccccc3nc21 (centres undefined),i,-0.22,-0.8,i,-11.4*,i
Cc1[nH]c2ccc(OC(F)(F)F)cc2c1CCNCc1ccc(Cl)cc1,i,-7.16*,-27.8,i,i,i
COC(=O)C1=C(c2ccc(F)cc2OCc2ccccc2)C[C@@H]2CC[C@H]1N2C(=O)NCCOc1ccc(OC)cc1,.,.,.,.,i,.
Brc1ccc2c(c1)C(OC1CN3CCC1CC3)c1ccccc1CS2 (centres undefined),i,-8.91*,-17.2,i,i,i
CCn1c(O)c(C=Nc2ccc(N3CCOCC3)c(Br)c2)c(=O)n(CC)c1=S,i,0.69,-17.6,i,i,i
O=c1cccc2n1CC1CC2CN(Cc2cccc(Cl)c2Cl)C1 (centres undefined),i,-7.81*,-10.6,i,i,i
Clc1ccc(C[n+]2c(-c3ccccc3)cc(-c3ccccc3)cc2-c2ccccc2)cc1,13*,-12.7*,-36.2,-8.27*,i,i
C/C(=N\Nc1cccc2ccccc12)c1c(O)n(Cc2ccccc2)c(=O)[nH]c1=O,i,1.35,-1.4,-7.22*,i,i
O=C1NC(=S)N(c2ccccc2F)C(=O)/C1=C\c1cccs1,i,1.14,22.1*,i,i,i
